Source: PubChem BioAssay (several laboratories)
SR-BI HDL uptake: blocks mouse SR-BI lipid uptake from DiI-HDL; Q61009; ldlA[mSR-BI] CHO cells, DiI-HDL uptake fluorescence, 3 h; inhibition, % at 12.5 µM; 320,000 tested, 0.96% active;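 active = mean replicate inhibition of at least 70% and a set share of replicates each scoring 70 or more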
Target sequence (Q61009 whole entry, looked up): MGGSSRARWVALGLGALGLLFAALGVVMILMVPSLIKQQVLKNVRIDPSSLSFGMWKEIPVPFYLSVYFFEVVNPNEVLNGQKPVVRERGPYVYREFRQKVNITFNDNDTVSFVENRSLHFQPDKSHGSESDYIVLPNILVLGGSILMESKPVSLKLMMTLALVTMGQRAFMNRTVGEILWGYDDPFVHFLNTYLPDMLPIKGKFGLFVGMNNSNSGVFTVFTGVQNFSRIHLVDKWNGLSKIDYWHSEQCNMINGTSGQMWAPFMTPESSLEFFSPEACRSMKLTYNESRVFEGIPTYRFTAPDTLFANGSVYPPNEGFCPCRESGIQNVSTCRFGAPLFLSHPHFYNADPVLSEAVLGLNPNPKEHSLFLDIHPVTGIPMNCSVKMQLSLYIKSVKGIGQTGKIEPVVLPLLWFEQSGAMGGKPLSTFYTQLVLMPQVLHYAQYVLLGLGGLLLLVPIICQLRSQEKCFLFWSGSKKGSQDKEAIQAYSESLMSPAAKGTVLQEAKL
FN deposit inh: fibronectin deposition inhibition; AID 743247; inhibition, % at 12.6 µM; 350,000 tested, 0.086% active; AH1F fibroblasts, Alexa488-fibronectin deposition fluorescence, overnight;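 active = mean inhibition across replicates of 30% or more, regardless of how many single replicates reach that level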
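Measured by – fluorescence 485/525 nm · System – AH1F fibroblast monolayer, labelled fibronectin deposition · Amount – 10000 cells per well · Buffer or medium – serum-reduced DMEM (2% serum) · Doses – single dose, pinned · Also added – fluorescent fibronectin at 24 nM final · Schedule – 1 h cell attachment, overnight exposure to compound and label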
SR-BI DiI-HDL act: enhances SR-BI lipid uptake from DiI-HDL. CHO ldlA[mSR-BI] cells, DiI-HDL uptake fluorescence, 3 h; 100 = double the neutral-control signal. activation, % at 12.5 µM. 320,000 tested, 0.096% active. AID 504775;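 active = mean replicate activation of at least 60% and every replicate at or above 60%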
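Test system: SR-BI-overexpressing, LDLR-lacking CHO cells. Measured by: DiI fluorescence, bottom read. Medium: Ham's F12 with 0.5% BSA, HEPES 25 mM, pH 7.4. Timing: 3 h uptake period with compound, 37 °C.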
CaV13 ICDI inh: Primary screen for inhibitors of IQ motif and Ca2+-dependent inactivation inhibitor domain binding in CACNA1D, Förster resonance energy transfer in living cells, …; 340,000 tested, 0.098% active; inhibition, % at 12.3 µM; HEK cells, CFP/YFP FRET ICDI-IQ, plate reader, 10 min; percent FRET-ratio fall versus neutral wells;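 active = mean replicate inhibition of at least 30% and at least 1% of replicates passing that level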
Efflux pump inh: antifungal efflux pump inhibition, Nile Red retention; S. cerevisiae Candida pump triplex; inhibition, % at 10 µM; 330,000 tested, 0.44% active;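 active = plate passing quality check with inhibition over a set limit, or well fluorescence over plate mean plus 4 SD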;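 note: Nile Red retained in pooled yeast measured as flow cytometry median fluorescence; higher means more Nile Red kept so more efflux inhibition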
Yeast cmpd fluor: compound fluorescence in yeast efflux pump counter-screen. shares compounds with Efflux pump inh. S. cerevisiae AD/pABC3, flow cytometry. fluorescence ratio to DMSO, % at 10 µM. 1,700 tested, 4% active. AID 588517;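 active = fluorescence ratio to DMSO above its plate's cutoff, the plate mean ratio plus 5 SD, cut at about 210% in these data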;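 note: unstained yeast with no Nile Red so the signal is compound autofluorescence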
CaMdr1 efflux inh: inhibitors of Candida albicans Mdr1 efflux pump; shares compounds with Efflux pump inh; 1,700 tested, 1% active; S. cerevisiae AD/CaMDR1, Nile Red efflux, flow cytometry; inhibition, % at 10 µM; in the data active = inhibition above about 26%;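 note: higher means more Nile Red retained so more efflux inhibition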
Cdr2 pump inh: blocks the Candida albicans Cdr2 efflux pump in yeast. shares compounds with Efflux pump inh. S. cerevisiae AD/CaCDR2, Nile Red retention, flow cytometry. Nile Red retention ratio vs DMSO, % at 10 µM. 1,700 tested, 4% active; in the data active = Nile Red retention ratio vs DMSO above about 190%;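 note: higher ratio means more blocking of Cdr2 efflux of the dye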
Cdr1 pump inh: blocks the Candida albicans Cdr1 efflux pump in yeast | shares compounds with Efflux pump inh | S. cerevisiae AD/CaCDR1, Nile Red efflux, flow cytometry | inhibition, % at 10 µM | 1,700 tested, 1% active | AID 588522;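 active = inhibition above the screen-wide mean plus twice its standard deviation, cut at about 32% in these data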
Large screens that a line does not name were inactive (follow-up assays come after a bar, where shown). Sampled rows, rich in hits. Any-hit rate of the full collection: about 1.2%.

Cc1cccc(NC(=O)c2cc3cc([N+](=O)[O-])ccc3s2)n1	Efflux pump inh 1.1 | Yeast cmpd fluor inactive | CaMdr1 efflux inh inactive | Cdr2 pump inh inactive | Cdr1 pump inh inactive
COc1ccc2c(c1)OC[C@H]1[C@H]2N2C(=O)c3cc(C)ccc3NC(=O)[C@@]2(C)[C@H]1c1ccccc1	Efflux pump inh 5.1 (no result: FN deposit inh, CaV13 ICDI inh) | Yeast cmpd fluor inactive | CaMdr1 efflux inh inactive | Cdr2 pump inh inactive | Cdr1 pump inh inactive
CCC(=O)N1C[C@H](C)[C@@H](OC)CN(C)C(=O)c2cc(NC(=O)c3cc(C)on3)ccc2OC[C@@H]1C	none (no result: SR-BI HDL uptake, SR-BI DiI-HDL act, CaV13 ICDI inh, Efflux pump inh)
O=C1C2C3C=CC(C4CC34)C2C(=O)N1Cc1ccccc1 (configuration not stated)	Efflux pump inh 0.9 | Yeast cmpd fluor inactive | CaMdr1 efflux inh inactive | Cdr2 pump inh inactive | Cdr1 pump inh inactive
Cc1cc(-c2ccccc2)nc(N/N=C/c2cccnc2)n1	none (no result: FN deposit inh)
COc1ccc(C)cc1NCc1cccc(OC)c1OC	none (no result: FN deposit inh)
Cc1ccc(NC(=S)NN(C)c2nc(C)cnc2C)cc1	Efflux pump inh 9.6 (no result: FN deposit inh) | Yeast cmpd fluor inactive | CaMdr1 efflux inh inactive | Cdr2 pump inh inactive | Cdr1 pump inh inactive
COc1ccc([C@@H]2Sc3ccccc3N(CCN(C)C)C(=O)[C@@H]2OC(C)=O)cc1	none | Yeast cmpd fluor inactive | CaMdr1 efflux inh inactive | Cdr2 pump inh inactive | Cdr1 pump inh inactive
C[C@@]12C(=O)Nc3cc(F)c(F)cc3C(=O)N1[C@H]1c3cc(Cl)ccc3OC[C@@H]1[C@@H]2c1ccccc1	none (no result: FN deposit inh, CaV13 ICDI inh) | Yeast cmpd fluor inactive | CaMdr1 efflux inh inactive | Cdr2 pump inh inactive | Cdr1 pump inh inactive
O=C(C1CCC1)N1CC[C@@H]2[C@H](CO)Nc3ccc(C4=CCCCC4)cc3[C@@H]21	none (no result: SR-BI HDL uptake, SR-BI DiI-HDL act, CaV13 ICDI inh, Efflux pump inh)
COc1cc(/C=N/NC(=O)COc2ccc(C)cc2)ccc1OC(=O)c1cccs1	Efflux pump inh 2.1 | Yeast cmpd fluor inactive | CaMdr1 efflux inh inactive | Cdr2 pump inh inactive | Cdr1 pump inh inactive
O=C(CN(c1ccc(Cl)c(C(F)(F)F)c1)S(=O)(=O)c1ccccc1)N1CCOCC1	Efflux pump inh 0.7 (no result: FN deposit inh) | Yeast cmpd fluor inactive | CaMdr1 efflux inh inactive | Cdr2 pump inh inactive | Cdr1 pump inh inactive
CNC[C@@H]1Oc2c(NS(=O)(=O)c3c(C)noc3C)cccc2C(=O)N([C@H](C)CO)C[C@H]1C	none (no result: SR-BI HDL uptake, SR-BI DiI-HDL act, CaV13 ICDI inh, Efflux pump inh)
O=C(NCc1cccc(Cl)c1)NC(=O)c1csc([N+](=O)[O-])c1	Efflux pump inh 0.9 | Yeast cmpd fluor inactive | CaMdr1 efflux inh inactive | Cdr2 pump inh inactive | Cdr1 pump inh inactive
CO[C@H]1CN(C)C(=O)c2ccc(NS(C)(=O)=O)cc2OC[C@H](C)N(C(=O)C2CCCC2)C[C@@H]1C	none (no result: SR-BI HDL uptake, SR-BI DiI-HDL act, CaV13 ICDI inh, Efflux pump inh)
Oc1c(Br)cc(Br)cc1/C=N/c1nc2c(s1)CCCC2	Efflux pump inh 0.4 (no result: FN deposit inh, CaV13 ICDI inh) | Yeast cmpd fluor inactive | CaMdr1 efflux inh inactive | Cdr2 pump inh inactive | Cdr1 pump inh inactive
Cc1cc(N(C)NC(=S)Nc2ccccc2)nc(C)n1	none
CNc1nc(-c2ccc3c(c2)CCN3S(=O)(=O)c2ccccc2)c(C)s1	none
O=C(Nc1cccc2ccccc12)c1cn(-c2ccccc2)nc1-c1cccs1	Efflux pump inh 9.0 (no result: FN deposit inh) | Yeast cmpd fluor inactive | CaMdr1 efflux inh inactive | Cdr2 pump inh inactive | Cdr1 pump inh inactive
COc1ccc(N2CCN(Cc3nc4c(c(=O)[nH]c(=O)n4C)n3CCCc3ccccc3)CC2)cc1	Efflux pump inh 14 (no result: FN deposit inh) | Yeast cmpd fluor inactive | CaMdr1 efflux inh inactive | Cdr2 pump inh inactive | Cdr1 pump inh inactive
O=C(O)c1cc([N+](=O)[O-])ccc1-c1ccc([N+](=O)[O-])cc1C(=O)O	none (no result: SR-BI HDL uptake, FN deposit inh, SR-BI DiI-HDL act, Efflux pump inh)
C[C@@]12C(=O)Nc3ccccc3C(=O)N1[C@H]1c3cc(Cl)ccc3OC[C@@H]1[C@@H]2c1ccccc1	none | Yeast cmpd fluor inactive | CaMdr1 efflux inh inactive | Cdr2 pump inh inactive | Cdr1 pump inh inactive
